Data: ChEMBL document CHEMBL5712920, “The histone methyltransferase inhibitor A-366 enhances hemoglobin expression in erythroleukemia cells upon co-exposure with chemical inducers in culture” (J Biol Res (Thessalon), 2021)
Activity calls are given as the source filed them. The rule behind the calls is not given here.

Columns and labels:
[1] = system: FLC clone 745; experiment: Cytotoxicity against mouse FLC clone 745 cells assessed as reduction in cell viability at IC50 concentration measured up to 96 hrs by Neubauer chamber based microscopic analysis; format: toxicity; details: flc clone 745, 96 h
Summary of the method: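 MEL-745 cells treated continuously with compound at its previously determined 48 h IC50, without inducer, for up to 96 h. Total cell number counted daily in a Neubauer chamber. Final DMSO ≤0.2% v/v.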

[2] = system: FLC clone 745; experiment: Induction of cell cycle arrest in HMBA-stimulated mouse FLC clone 745 cells assessed as accumulation cells at subG1 phase at 10^-6 M after 72 hrs by PI staining based flow cytometric analysis (reference value: 58.77%); format: functional; details: dose 1 10^-6M, at 1 µM
Summary of the method: (§1)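 MEL cells plated at 5 × 10^5 per well and synchronized by serum deprivation for 24 h. Cells then incubated with compound at 10−6 M, alone or with HMBA 5 × 10−3 M, for 24, 48 and 72 h. Fixed in 70% ethanol overnight at 4 °C, stained with propidium iodide, and DNA content measured by flow cytometry to assign subG1, G1, S, G2/M and >4N fractions.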

[3] = system: FLC clone 745; experiment: Induction of cell cycle arrest in mouse FLC clone 745 cells assessed as accumulation cells at > 4N phase at 10^-6 M after 72 hrs by PI staining based flow cytometric analysis (reference value: 14.89%); format: functional; details: dose 1 10^-6M, at 1 µM; summary of the method: as §1
[4] = system: K562; experiment: Induction of apoptosis in human K562 cells assessed as effect on Bax mRNA expression level at 1 to 10 uM cells after 48 hrs by qPCR analysis; format: toxicity, cell-based; details: k562, 48 h, dose 1-10 µM
Summary of the method: (§2)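 K562 cells at 10^5 cells/ml grown without compound (control) or with 10−6 M or 10−5 M compound for 48 h. Total RNA isolated, then checked by gel electrophoresis and spectrophotometry. Transcripts quantified by qPCR.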

[5] = system: K562; experiment: Induction of apoptosis in human K562 cells assessed as effect on caspase-3 mRNA expression level at 1 to 10 uM cells after 48 hrs by qPCR analysis; format: toxicity, cell-based; details: k562, 48 h, dose 1-10 µM; summary of the method: as §2
[6] = system: FLC clone 745; experiment: Induction of cell cycle arrest in mouse FLC clone 745 cells assessed as accumulation cells at subG1 phase at 10^-6 M after 24 hrs by PI staining based flow cytometric analysis (reference value: 24.11%); format: functional; details: dose 1 10^-6M, at 1 µM; summary of the method: as §1
[7] = system: FLC clone 745; experiment: Induction of cell cycle arrest in HMBA-stimulated mouse FLC clone 745 cells assessed as accumulation cells at S phase at 10^-6 M after 72 hrs by PI staining based flow cytometric analysis (reference value: 19.52%); format: functional; details: dose 1 10^-6M, at 1 µM; summary of the method: as §1
[8] = system: FLC clone 745; experiment: Induction of cell cycle arrest in mouse FLC clone 745 cells assessed as accumulation cells at > 4N phase at 10^-6 M after 48 hrs by PI staining based flow cytometric analysis (reference value: 7.11%); format: functional; details: dose 1 10^-6M, at 1 µM; summary of the method: as §1
[9] = system: FLC clone 745; experiment: Induction of cell cycle arrest in mouse FLC clone 745 cells assessed as accumulation cells at S phase at 10^-6 M after 24 hrs by PI staining based flow cytometric analysis (reference value: 28.46%); format: functional; details: dose 1 10^-6M, at 1 µM; summary of the method: as §1
[10] = Cytotoxicity against mouse FLC clone 745 cells assessed as reduction in cell viability measured after 48 hrs by Neubauer chamber based microscopic analysis; format: toxicity
[11] = system: FLC clone 745; experiment: Induction of cell cycle arrest in HMBA-stimulated mouse FLC clone 745 cells assessed as accumulation cells at S phase at 10^-6 M after 24 hrs by PI staining based flow cytometric analysis (reference value: 21.59%); format: functional; details: dose 1 10^-6M, at 1 µM; summary of the method: as §1
[12] = system: K562; experiment: Induction of apoptosis in human K562 cells assessed as effect on Bcl-2 mRNA expression level at 1 to 10 uM cells after 48 hrs by qPCR analysis; format: toxicity, cell-based; details: k562, 48 h, dose 1-10 µM; summary of the method: as §2
[13] = system: FLC clone 745; experiment: Induction of cell cycle arrest in HMBA-stimulated mouse FLC clone 745 cells assessed as accumulation cells at G2/M phase at 10^-6 M after 48 hrs by PI staining based flow cytometric analysis (reference value: 6.67%); format: functional; details: dose 1 10^-6M, at 1 µM; summary of the method: as §1
[14] = system: FLC clone 745; experiment: Induction of cell cycle arrest in HMBA-stimulated mouse FLC clone 745 cells assessed as accumulation cells at > 4N phase at 10^-6 M after 48 hrs by PI staining based flow cytometric analysis (reference value: 2.83%); format: functional; details: dose 1 10^-6M, at 1 µM; summary of the method: as §1
[15] = system: FLC clone 745; experiment: Induction of cell cycle arrest in HMBA-stimulated mouse FLC clone 745 cells assessed as accumulation cells at S phase at 10^-6 M after 48 hrs by PI staining based flow cytometric analysis (reference value: 31.43%); format: functional; details: dose 1 10^-6M, at 1 µM; summary of the method: as §1
[16] = system: FLC clone 745; experiment: Induction of cell cycle arrest in HMBA-stimulated mouse FLC clone 745 cells assessed as accumulation cells at G2/M phase at 10^-6 M after 24 hrs by PI staining based flow cytometric analysis (reference value: 9.52%); format: functional; details: dose 1 10^-6M, at 1 µM; summary of the method: as §1
[17] = system: FLC clone 745; experiment: Induction of cell cycle arrest in HMBA-stimulated mouse FLC clone 745 cells assessed as accumulation cells at subG1 phase at 10^-6 M after 24 hrs by PI staining based flow cytometric analysis (reference value: 41.78%); format: functional; details: dose 1 10^-6M, at 1 µM; summary of the method: as §1
[18] = system: FLC clone 745; experiment: Induction of cell cycle arrest in mouse FLC clone 745 cells assessed as accumulation cells at G1/G0 phase at 10^-6 M after 24 hrs by PI staining based flow cytometric analysis (reference value: 19.61%); format: functional; details: dose 1 10^-6M, at 1 µM; summary of the method: as §1
[19] = system: FLC clone 745; experiment: Induction of cell cycle arrest in mouse FLC clone 745 cells assessed as accumulation cells at > 4N phase at 10^-6 M after 24 hrs by PI staining based flow cytometric analysis (reference value: 13.47%); format: functional; details: dose 1 10^-6M, at 1 µM; summary of the method: as §1
[20] = system: FLC clone 745; experiment: Inhibition of G9a/GLP in HMBA-stiumulated mouse FLC clone 745 cells assessed as increase in HBB protein expression at 10^-6 M after 48 hrs by Western blot analsysis; format: cell-based; details: dose 1.0 10^-6M
Summary of the method: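 MEL cells treated for 48 h with HMBA 5 × 10−3 M plus compound at 10−6 M. About 10^6 cells lysed in Tris/NaCl/2% SDS, sonicated, and protein quantified by BCA. 20 µg run on a 12% SDS-PAGE gel and transferred to PVDF. Membrane probed overnight at 4 °C with anti-hemoglobin β/γ/δ/ε, with β-tubulin as loading control, then HRP secondary for 1 h at room temperature.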

[21] = system: FLC clone 745; experiment: Induction of cell cycle arrest in mouse FLC clone 745 cells assessed as accumulation cells at G2/M phase at 10^-6 M after 72 hrs by PI staining based flow cytometric analysis (reference value: 24.82%); format: functional; details: dose 1 10^-6M, at 1 µM; summary of the method: as §1
[22] = system: K562; experiment: Induction of apoptosis in human K562 cells assessed as effect on caspase-9 mRNA expression level at 1 to 10 uM cells after 48 hrs by qPCR analysis; format: toxicity, cell-based; details: k562, 48 h, dose 1-10 µM; summary of the method: as §2
[23] = system: FLC clone 745; experiment: Induction of cell cycle arrest in HMBA-stimulated mouse FLC clone 745 cells assessed as accumulation cells at G1/G0 phase at 10^-6 M after 72 hrs by PI staining based flow cytometric analysis (reference value: 7.19%); format: functional; details: dose 1 10^-6M, at 1 µM; summary of the method: as §1
[24] = system: FLC clone 745; experiment: Induction of cell cycle arrest in mouse FLC clone 745 cells assessed as accumulation cells at S phase at 10^-6 M after 72 hrs by PI staining based flow cytometric analysis (reference value: 24.02%); format: functional; details: dose 1 10^-6M, at 1 µM; summary of the method: as §1
[25] = Inhibition of G9a/GLP in HMBA-stiumulated mouse FLC clone 745 cells assessed as increase in erythroid differentiation at IC50 concentration measured after 72 hrs by benzidine-H2O2 based assay (reference value: 69.6%); details: condition erythroleukemia
[26] = system: FLC clone 745; experiment: Induction of cell cycle arrest in mouse FLC clone 745 cells assessed as accumulation cells at subG1 phase at 10^-6 M after 72 hrs by PI staining based flow cytometric analysis (reference value: 9.87%); format: functional; details: dose 1 10^-6M, at 1 µM; summary of the method: as §1

COc1cc2c(cc1OCCCN1CCCC1)N=C(N)C21CCC1
Activity [1]: Non-Toxic | Activity [2]: 62.86% | Activity [3]: 11.78% | Activity [4]: Non-Toxic | Activity [5]: Non-Toxic | Activity [6]: 37.13% | Activity [7]: 19.84% | Activity [8]: 9.4% | Activity [9]: 23.91% | IC50 at 48 h [10]: > 100 µM | Activity [11]: 1.26% | Activity [12]: Non-Toxic | Activity [13]: 5.67% | Activity [14]: 3.08% | Activity [15]: 28.62% | Activity [16]: 6.93% | Activity [17]: 55.4% | Activity [18]: 20.43% | Activity [19]: 9.49% | inhibition [20]: Active | Activity [21]: 11.32% | Activity [22]: Non-Toxic | Activity [23]: 8.17% | Activity [24]: 23.1% | inhibition (INH) [25]: 76.6% | Activity [26]: 39.53%
